Experimental data as given in ChEMBL document CHEMBL4251569, “Camptothecin-psammaplin A hybrids as topoisomerase I and HDAC dual-action inhibitors” (Eur J Med Chem, 2018).

Assays:
A2780 = experiment: cells; assay type: functional, cell-based; details: Homo sapiens, A2780, 72 h
HT-29 = experiment: Antiproliferative activity against human HT-29 cells after 72 hrs by SRB assay; assay type: functional, cell-based; details: HT-29, 72 h
NCI-H460 = experiment: cells; assay type: functional, cell-based; details: Homo sapiens, NCI-H460, 72 h
DU-145 = experiment: cells; assay type: functional, cell-based; details: Homo sapiens, DU-145, 72 h
A-431 = experiment: cells; assay type: functional, cell-based; details: Homo sapiens, A-431, 72 h
cells = assay type: functional, cell-based; details: Homo sapiens, A2780/DX, 72 h
CAPAN-1 = experiment: cells; assay type: functional, cell-based; details: Homo sapiens, CAPAN-1, 72 h
HepG2 = experiment: Antiproliferative activity against human HepG2 cells after 72 hrs by SRB assay; assay type: functional, cell-based; details: HepG2, 72 h
HeLa = experiment: cells; assay type: functional, cell-based; details: Homo sapiens, 72 h
Histone deacetylase 1 = Histone deacetylase 1 (Homo sapiens, UniProt Q13547); experiment: Inhibition of HDAC1 (unknown origin) using RHKK(Ac)AMC as substrate after 1 to 2 hrs by fluorescence assay
[1] = molecular target: Polyamine deacetylase HDAC10 (Homo sapiens, UniProt Q969S8); experiment: Inhibition of HDAC10 (unknown origin) using RHKK(Ac)AMC as substrate after 1 to 2 hrs by fluorescence assay
Histone deacetylase 2 = Histone deacetylase 2 (Homo sapiens, UniProt Q92769); experiment: Inhibition of HDAC2 (unknown origin) using RHKK(Ac)AMC as substrate after 1 to 2 hrs by fluorescence assay
Histone deacetylase 4 = Histone deacetylase 4 (Homo sapiens, UniProt P56524); experiment: Inhibition of HDAC4 (unknown origin) using fluorogenic substrate after 1 to 2 hrs by fluorescence assay
Outline: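 Purified HDAC4 preincubated with compound (10 concentrations from 10 µM, triplicate, final 1% DMSO) in 50 mM Tris-HCl pH 8.0, 137 mM NaCl, 2.7 mM KCl, 1 mM MgCl2, 1 mg/ml BSA. Class 2a trifluoroacetyl-lysine fluorogenic substrate added and incubated 1–2 h at 30 °C. Developer with TMP269 stops the reaction; fluorescence read at ex 360/em 460 at plateau. Activity is relative to DMSO, and IC50 comes from a sigmoidal fit.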

[2] = molecular target: Protein deacetylase HDAC6 (Homo sapiens, UniProt Q9UBN7); experiment: Inhibition of HDAC6 (unknown origin) using RHKK(Ac)AMC as substrate after 1 to 2 hrs by fluorescence assay
Chain of Protein deacetylase HDAC6 (Q9UBN7 whole entry): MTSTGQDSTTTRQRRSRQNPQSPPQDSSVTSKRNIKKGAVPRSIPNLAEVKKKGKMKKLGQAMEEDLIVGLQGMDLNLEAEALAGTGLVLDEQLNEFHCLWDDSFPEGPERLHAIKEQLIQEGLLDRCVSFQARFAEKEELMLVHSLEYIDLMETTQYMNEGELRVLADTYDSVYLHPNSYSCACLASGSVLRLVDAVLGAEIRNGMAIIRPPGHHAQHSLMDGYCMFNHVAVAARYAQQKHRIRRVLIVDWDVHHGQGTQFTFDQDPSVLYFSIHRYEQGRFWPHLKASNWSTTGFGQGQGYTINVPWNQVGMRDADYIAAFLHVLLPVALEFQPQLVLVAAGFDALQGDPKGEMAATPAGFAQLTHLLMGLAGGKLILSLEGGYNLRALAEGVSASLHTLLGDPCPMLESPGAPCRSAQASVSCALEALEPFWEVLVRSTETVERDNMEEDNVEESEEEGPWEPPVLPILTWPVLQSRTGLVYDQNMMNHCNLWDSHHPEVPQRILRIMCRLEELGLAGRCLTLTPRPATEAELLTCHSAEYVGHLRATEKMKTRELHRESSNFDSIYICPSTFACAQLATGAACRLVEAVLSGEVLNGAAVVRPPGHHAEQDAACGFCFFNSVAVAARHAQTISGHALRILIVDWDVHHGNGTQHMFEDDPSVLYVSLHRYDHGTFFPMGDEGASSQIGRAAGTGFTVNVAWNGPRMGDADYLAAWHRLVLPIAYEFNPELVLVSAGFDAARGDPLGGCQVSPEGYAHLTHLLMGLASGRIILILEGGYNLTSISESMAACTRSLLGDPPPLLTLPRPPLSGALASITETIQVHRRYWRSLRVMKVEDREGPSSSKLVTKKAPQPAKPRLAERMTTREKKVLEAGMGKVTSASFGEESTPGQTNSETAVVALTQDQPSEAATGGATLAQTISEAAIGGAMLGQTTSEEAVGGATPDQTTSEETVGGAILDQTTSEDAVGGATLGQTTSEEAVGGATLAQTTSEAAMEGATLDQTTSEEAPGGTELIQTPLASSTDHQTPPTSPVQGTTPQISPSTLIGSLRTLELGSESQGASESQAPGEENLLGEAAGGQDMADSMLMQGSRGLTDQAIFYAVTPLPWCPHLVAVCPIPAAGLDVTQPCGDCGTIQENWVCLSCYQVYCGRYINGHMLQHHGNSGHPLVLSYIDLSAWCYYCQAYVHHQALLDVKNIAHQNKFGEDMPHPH

Chain of Histone deacetylase 1 (Q13547 whole entry): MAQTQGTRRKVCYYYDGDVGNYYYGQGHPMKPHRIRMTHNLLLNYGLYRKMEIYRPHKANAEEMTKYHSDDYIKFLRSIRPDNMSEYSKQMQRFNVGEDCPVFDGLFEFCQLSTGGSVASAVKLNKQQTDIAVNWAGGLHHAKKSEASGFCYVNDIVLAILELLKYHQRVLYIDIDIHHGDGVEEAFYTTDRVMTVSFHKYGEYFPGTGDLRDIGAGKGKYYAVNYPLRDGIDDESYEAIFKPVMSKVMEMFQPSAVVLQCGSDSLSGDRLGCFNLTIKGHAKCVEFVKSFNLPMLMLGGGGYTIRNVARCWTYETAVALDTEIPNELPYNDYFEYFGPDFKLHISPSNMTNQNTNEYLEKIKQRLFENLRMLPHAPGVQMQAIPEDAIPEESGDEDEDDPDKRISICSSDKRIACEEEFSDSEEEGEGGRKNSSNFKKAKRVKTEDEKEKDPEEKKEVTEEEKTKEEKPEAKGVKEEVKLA
Chain of Polyamine deacetylase HDAC10 (Q969S8 whole entry): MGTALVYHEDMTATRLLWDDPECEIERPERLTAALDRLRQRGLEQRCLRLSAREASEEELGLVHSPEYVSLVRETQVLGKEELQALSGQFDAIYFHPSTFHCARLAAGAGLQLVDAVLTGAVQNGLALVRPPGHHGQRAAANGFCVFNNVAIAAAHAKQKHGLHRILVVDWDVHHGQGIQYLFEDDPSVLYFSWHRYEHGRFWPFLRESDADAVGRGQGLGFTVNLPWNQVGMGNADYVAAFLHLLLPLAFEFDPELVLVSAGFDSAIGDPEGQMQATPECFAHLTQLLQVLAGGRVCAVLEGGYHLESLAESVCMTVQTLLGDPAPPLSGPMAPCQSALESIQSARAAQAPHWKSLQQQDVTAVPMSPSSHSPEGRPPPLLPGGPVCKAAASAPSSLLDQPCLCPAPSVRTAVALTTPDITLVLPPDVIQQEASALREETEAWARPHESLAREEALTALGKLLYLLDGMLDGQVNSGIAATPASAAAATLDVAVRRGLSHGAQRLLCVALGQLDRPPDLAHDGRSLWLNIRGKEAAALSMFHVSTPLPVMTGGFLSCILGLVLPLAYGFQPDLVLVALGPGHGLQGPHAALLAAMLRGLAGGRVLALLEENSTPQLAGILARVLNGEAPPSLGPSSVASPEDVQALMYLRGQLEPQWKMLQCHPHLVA
Chain of Histone deacetylase 4 (P56524 whole entry): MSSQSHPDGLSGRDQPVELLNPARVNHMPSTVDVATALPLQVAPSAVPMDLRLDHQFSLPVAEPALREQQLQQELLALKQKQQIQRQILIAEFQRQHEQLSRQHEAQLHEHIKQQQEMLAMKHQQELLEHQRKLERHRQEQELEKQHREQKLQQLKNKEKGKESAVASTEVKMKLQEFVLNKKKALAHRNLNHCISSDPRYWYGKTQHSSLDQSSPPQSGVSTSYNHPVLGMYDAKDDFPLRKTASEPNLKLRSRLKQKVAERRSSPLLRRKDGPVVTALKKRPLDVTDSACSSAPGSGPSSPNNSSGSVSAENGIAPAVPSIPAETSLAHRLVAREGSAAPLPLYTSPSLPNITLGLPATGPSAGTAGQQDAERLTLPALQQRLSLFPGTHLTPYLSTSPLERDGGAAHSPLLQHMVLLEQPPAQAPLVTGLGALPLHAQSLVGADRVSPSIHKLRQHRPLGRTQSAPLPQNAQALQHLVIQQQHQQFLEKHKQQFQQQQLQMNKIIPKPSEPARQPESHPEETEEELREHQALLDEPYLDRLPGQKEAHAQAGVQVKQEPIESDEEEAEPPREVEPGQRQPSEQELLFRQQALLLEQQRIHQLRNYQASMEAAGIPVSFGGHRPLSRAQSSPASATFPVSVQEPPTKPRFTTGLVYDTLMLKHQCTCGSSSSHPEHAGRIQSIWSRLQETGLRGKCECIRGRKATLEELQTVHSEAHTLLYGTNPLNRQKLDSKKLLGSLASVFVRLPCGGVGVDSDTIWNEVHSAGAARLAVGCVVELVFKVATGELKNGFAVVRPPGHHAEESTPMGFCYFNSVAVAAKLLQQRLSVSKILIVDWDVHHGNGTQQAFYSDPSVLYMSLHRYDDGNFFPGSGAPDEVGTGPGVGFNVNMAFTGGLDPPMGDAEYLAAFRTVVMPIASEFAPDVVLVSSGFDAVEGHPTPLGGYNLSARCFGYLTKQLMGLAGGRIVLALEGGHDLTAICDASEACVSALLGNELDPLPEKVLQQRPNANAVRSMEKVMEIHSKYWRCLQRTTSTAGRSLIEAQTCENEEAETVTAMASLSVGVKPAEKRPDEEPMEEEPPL
Chain of Histone deacetylase 2 (Q92769 whole entry): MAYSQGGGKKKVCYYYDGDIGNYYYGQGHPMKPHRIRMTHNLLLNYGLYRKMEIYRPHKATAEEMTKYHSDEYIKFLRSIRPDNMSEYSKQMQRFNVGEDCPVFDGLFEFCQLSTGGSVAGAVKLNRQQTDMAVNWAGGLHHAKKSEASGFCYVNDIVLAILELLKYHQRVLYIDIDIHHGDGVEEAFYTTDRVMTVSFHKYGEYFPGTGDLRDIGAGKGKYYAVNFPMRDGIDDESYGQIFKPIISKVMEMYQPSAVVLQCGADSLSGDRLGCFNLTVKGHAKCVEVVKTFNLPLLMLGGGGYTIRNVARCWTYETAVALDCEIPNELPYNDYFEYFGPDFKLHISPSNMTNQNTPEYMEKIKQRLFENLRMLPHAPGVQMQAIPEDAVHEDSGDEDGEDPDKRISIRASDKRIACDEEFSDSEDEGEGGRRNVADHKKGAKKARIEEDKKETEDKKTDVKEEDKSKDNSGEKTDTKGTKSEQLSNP

Row | SMILES | IC50 (A2780) | IC50 (HT-29) | IC50 (NCI-H460) | IC50 (DU-145) | IC50 (A-431) | IC50 (cells) | IC50 (CAPAN-1) | IC50 (HepG2) | IC50 (HeLa) | IC50 (Histone deacetylase 1) | IC50 [1] | IC50 (Histone deacetylase 2) | IC50 (Histone deacetylase 4) | IC50 [2]
1 | CC[C@@]1(O)C(=O)OCc2c1cc1n(c2=O)Cc2c-1nc1ccccc1c2/C=N/OCCCCCC(=O)NCCSSCCNC(=O)/C(Cc1ccc(O)cc1)=N\O | 290 nM | 460 nM | 220 nM | 190 nM | 310 nM | 1600 nM | 75 nM | 610 nM | 580 nM | – | – | – | – | –
2 | CC[C@@]1(O)C(=O)OCc2c1cc1n(c2=O)Cc2c-1nc1ccc(O)cc1c2/C=N/OCCCCCC(=O)NCCSSCCNC(=O)/C(Cc1ccc(O)c(Br)c1)=N\O | – | – | 880 nM | – | – | – | 200 nM | – | – | 253 nM | 9.12 nM | 410 nM | Not Active | 1490 nM
